pIC50: −log10 of the molar value.
Assays:
SARS-CoV-2 = test: Antiviral activity against SARS-CoV-2 infected in African green monkey Vero cells assessed as inhibition of viral infection by measuring nucleocapsid protein level by immunofluorescence microscopic analysis; type: functional, organism-based; conditions: Severe acute respiratory syndrome coronavirus 2, Vero
Vero = test: Cytotoxicity against African green monkey Vero cells assessed as reduction of cell viability by WST-1 assay; type: cell-based; conditions: chlorocebus sabaeus
[1] = Selective index, ratio of CC50 for African green monkey Vero cells to IC50 for SARS-CoV-2 infected in African green monkey Vero cells
[2] = test system: Middle East respiratory syndrome-related coronavirus; test: Antiviral activity against MERS-CoV infected in African green monkey Vero cells assessed as inhibition of viral infection by measuring reduction in spike protein level by immunofluorescence microscopic analysis; type: functional, organism-based
[3] = Stability in mouse microsomes assessed as as parent compound remaining after 30 mins; type: ADME, Microsome; conditions: read-out: Stabilty
Outline: (§1)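 Liver microsomes from human, mouse and rat were used. The read-out is percent of parent compound remaining after 30 min incubation.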

[4] = Stability in rat microsomes assessed as as parent compound remaining after 30 mins; type: ADME, Microsome; conditions: read-out: Stabilty; outline: as §1
[5] = Stability in human microsomes assessed as as parent compound remaining after 30 mins; type: ADME, Microsome; conditions: read-out: Stabilty; outline: as §1
HFL1 = test: Cytotoxicity against human HFL-1 cells; type: cell-based
[6] = Cytotoxicity against CHO-K1 cells; type: cell-based, Cricetulus griseus; conditions: chinese hamster
[7] = Cytotoxicity against mouse NCTC clone 929 cells; type: cell-based
[8] = Cytotoxicity against mouse NIH3T3 cells; type: cell-based
hERG (KCNH2) = hERG (KCNH2) (Homo sapiens, UniProt Q12809); test: Inhibition of human ERG at 10 uM relative to control
CYP1A2 = target: T1, CYP1A2 (Homo sapiens, UniProt P05177); test: Inhibition of CYP1A2 (unknown origin) at 10 uM relative to control; type: ADME
T1 sequence (P05177 whole entry): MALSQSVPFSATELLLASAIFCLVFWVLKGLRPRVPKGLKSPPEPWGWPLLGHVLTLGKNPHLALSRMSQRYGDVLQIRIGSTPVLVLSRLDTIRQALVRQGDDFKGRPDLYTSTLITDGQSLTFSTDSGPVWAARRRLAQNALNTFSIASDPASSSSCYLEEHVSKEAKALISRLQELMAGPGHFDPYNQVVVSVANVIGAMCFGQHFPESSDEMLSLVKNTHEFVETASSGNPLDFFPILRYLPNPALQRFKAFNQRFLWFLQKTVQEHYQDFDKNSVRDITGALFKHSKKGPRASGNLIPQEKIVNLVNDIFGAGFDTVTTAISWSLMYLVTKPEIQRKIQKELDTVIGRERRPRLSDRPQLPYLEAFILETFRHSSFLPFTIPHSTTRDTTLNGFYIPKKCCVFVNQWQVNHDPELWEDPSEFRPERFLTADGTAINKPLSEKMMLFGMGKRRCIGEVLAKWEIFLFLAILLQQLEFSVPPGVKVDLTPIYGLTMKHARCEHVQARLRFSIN

CYP2C9 = CYP2C9 (Homo sapiens, UniProt P11712); test: Inhibition of CYP2C9 (unknown origin) at 10 uM relative to control; type: ADME
CYP2C19 = CYP2C19 (Homo sapiens, UniProt P33261); test: Inhibition of CYP2C19 (unknown origin) at 10 uM relative to control; type: ADME
CYP2D6 = CYP2D6 (Homo sapiens, UniProt P10635); test: Inhibition of CYP2D6 (unknown origin) at 10 uM relative to control; type: ADME
CYP3A4 = CYP3A4 (Homo sapiens, UniProt P08684); test: Inhibition of CYP3A4 (unknown origin) at 10 uM relative to control; type: ADME
[9] = Oral bioavailability in rat at 10 mg/kg; type: ADME, organism-based; conditions: in vivo
Outline: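 Rats received oral dosing at 10 mg/kg alongside intravenous dosing at 2 mg/kg. Values are the mean of experiments using three rats.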

[10] = Selective index, ratio of CC50 for African green monkey Vero cells to IC50 for MERS-CoV infected in African green monkey Vero cells

Sequence of CYP2D6 (P10635 whole entry): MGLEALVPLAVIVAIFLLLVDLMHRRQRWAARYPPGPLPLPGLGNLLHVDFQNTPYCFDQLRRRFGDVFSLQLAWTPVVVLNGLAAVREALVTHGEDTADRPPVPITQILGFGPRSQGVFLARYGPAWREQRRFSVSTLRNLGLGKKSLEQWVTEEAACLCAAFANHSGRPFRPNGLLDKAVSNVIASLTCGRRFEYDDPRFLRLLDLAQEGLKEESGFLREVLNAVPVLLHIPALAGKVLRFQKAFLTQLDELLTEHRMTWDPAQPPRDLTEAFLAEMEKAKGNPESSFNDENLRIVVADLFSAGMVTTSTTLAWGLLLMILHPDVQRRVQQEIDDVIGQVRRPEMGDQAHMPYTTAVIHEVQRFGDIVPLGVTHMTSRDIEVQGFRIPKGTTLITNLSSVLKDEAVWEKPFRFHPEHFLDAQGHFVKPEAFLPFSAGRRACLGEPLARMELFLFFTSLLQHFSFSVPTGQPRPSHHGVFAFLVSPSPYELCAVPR
Sequence of hERG (KCNH2) (Q12809 whole entry): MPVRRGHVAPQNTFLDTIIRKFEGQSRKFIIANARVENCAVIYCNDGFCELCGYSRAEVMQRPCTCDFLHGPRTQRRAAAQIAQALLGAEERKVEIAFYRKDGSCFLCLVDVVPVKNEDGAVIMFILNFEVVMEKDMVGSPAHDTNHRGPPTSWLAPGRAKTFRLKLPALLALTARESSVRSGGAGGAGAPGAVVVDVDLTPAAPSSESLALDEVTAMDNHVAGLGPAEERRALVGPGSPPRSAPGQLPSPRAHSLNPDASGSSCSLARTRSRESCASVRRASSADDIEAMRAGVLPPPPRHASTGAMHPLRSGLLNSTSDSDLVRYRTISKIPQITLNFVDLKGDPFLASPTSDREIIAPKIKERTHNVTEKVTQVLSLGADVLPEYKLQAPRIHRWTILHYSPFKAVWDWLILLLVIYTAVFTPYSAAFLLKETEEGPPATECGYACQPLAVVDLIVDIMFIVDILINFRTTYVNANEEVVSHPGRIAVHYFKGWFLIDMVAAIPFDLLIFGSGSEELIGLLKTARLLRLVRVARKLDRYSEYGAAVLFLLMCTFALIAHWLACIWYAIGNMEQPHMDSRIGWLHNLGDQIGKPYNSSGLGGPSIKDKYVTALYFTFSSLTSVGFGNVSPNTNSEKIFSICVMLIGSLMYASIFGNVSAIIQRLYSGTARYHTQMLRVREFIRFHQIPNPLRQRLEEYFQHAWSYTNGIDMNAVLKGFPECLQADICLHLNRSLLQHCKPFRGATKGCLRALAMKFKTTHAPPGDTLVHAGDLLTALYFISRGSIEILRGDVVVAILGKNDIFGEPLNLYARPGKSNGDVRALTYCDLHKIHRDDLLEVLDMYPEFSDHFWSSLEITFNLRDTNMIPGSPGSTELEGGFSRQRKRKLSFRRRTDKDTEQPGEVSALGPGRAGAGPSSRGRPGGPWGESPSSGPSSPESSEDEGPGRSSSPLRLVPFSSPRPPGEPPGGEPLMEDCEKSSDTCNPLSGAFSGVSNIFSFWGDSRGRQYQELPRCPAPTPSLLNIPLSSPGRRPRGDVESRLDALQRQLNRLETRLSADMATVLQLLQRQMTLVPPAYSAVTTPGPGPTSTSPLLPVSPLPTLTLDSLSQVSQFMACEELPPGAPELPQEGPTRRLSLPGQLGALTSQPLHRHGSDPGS
Sequence of CYP2C19 (P33261 whole entry): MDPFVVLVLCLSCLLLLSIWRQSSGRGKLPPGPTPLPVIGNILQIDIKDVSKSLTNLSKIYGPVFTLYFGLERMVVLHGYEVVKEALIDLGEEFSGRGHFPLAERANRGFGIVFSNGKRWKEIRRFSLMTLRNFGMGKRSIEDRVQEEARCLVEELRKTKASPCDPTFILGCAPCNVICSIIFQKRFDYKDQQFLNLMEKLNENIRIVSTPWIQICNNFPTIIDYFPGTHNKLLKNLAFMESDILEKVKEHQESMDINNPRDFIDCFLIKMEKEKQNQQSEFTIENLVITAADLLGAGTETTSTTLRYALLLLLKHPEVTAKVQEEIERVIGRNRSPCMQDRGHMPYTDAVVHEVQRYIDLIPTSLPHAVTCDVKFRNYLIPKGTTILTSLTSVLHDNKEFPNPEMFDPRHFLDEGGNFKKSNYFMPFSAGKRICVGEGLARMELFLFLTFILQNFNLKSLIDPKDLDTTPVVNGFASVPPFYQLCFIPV
Sequence of CYP2C9 (P11712 whole entry): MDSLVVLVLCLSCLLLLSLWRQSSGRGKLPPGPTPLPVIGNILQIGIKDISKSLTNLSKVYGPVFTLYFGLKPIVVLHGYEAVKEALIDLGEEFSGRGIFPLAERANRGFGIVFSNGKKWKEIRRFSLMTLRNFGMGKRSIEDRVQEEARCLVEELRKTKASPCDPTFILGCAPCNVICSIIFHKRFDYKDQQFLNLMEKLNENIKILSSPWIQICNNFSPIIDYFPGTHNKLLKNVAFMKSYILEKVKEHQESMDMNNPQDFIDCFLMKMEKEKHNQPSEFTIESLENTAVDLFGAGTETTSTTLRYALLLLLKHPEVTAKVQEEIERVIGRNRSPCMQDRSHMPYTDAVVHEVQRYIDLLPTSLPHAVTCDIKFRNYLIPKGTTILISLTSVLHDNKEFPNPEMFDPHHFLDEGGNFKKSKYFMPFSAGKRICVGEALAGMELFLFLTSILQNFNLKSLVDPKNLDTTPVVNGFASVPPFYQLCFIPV
Sequence of CYP3A4 (P08684 whole entry): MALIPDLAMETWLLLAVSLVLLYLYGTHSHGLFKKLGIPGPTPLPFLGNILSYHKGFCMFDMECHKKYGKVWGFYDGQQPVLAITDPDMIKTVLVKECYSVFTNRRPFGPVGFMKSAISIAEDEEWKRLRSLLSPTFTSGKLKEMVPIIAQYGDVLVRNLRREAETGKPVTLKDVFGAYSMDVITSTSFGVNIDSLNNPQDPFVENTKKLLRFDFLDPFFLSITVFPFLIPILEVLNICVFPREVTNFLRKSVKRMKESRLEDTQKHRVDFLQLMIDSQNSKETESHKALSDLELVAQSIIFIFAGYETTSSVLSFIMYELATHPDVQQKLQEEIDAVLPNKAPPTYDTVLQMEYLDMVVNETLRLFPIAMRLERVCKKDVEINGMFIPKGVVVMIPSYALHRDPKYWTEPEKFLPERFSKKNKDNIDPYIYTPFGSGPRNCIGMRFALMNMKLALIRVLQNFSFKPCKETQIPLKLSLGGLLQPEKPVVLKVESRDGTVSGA

Compound	pIC50 (SARS-CoV-2)	CC50 (Vero) [µM]	Ratio CC50/IC50 [1]	pIC50 [2]	Ratio CC50/IC50 [10]	further results
O=c1[nH]c(Nc2cc(Cl)cc(Cl)c2)nc2cc(Cl)ccc12	6.64	> 25	110	6.03	27	remaining at 0.5 h [3]: 112%; remaining at 0.5 h [4]: 105%; remaining at 0.5 h [5]: 99%; CC50 (HFL1): 7.5 µM; CC50 [6]: 11 µM; CC50 [7]: 31 µM; CC50 [8]: > 100 µM; inhibition at 10 µM (hERG (KCNH2)): 38%; inhibition at 10 µM (CYP1A2): 15%; inhibition at 10 µM (CYP2C9): 18%; inhibition at 10 µM (CYP2C19): < 1%; inhibition at 10 µM (CYP2D6): 20%; inhibition at 10 µM (CYP3A4): 32%; bioavailability [9]: 15.6%
O=c1[nH]c(Nc2cc(F)cc(F)c2)nc2cc(C(F)(F)F)ccc12	6.70	≥ 7.6	38	6.14	35	–
O=c1[nH]c(Nc2cc(Cl)cc(Cl)c2)nc2cc(C(F)(F)F)ccc12	6.68	7.1	34	6.02	7.6	–
CC(C)Nc1nc2cc(Cl)ccc2c(=O)[nH]1	< 4.60	> 25	1	–	–	–
O=c1[nH]c(Nc2ccc(F)cc2F)nc2cc(Cl)ccc12	< 4.60	> 25	1	–	–	–
COc1cccc2nc(Nc3cc(F)cc(F)c3)[nH]c(=O)c12	< 4.60	> 25	1	–	–	–
O=c1[nH]c(Nc2ccc(F)c(F)c2F)nc2cc(Cl)ccc12	5.59	> 25	9.4	–	–	–
COC(=O)c1cccc(Nc2nc3cc(Cl)ccc3c(=O)[nH]2)c1	5.06	> 25	2.8	–	–	–
O=c1[nH]c(Nc2cc(F)cc(F)c2)nc2cccc(O)c12	6.33	> 25	54	5.96	22	–
O=c1[nH]c(NCC2CCCCC2)nc2cc(Cl)ccc12	4.85	> 25	1.7	–	–	–
O=c1[nH]c(Nc2cc(Cl)cc(Cl)c2)nc2c(O)cccc12	6.43	> 25	65	5.77	14	–
O=c1[nH]c(Nc2cc(Cl)cc(Cl)c2)nc2cc([N+](=O)[O-])ccc12	6.29	> 25	49	< 4.60	1	–
Cc1cc(C)c2nc(Nc3cc(F)cc(F)c3)[nH]c(=O)c2c1	< 4.60	> 25	1	–	–	–
CCCCNc1nc2cc(Cl)ccc2c(=O)[nH]1	< 4.60	> 25	1	–	–	–
O=c1[nH]c(Nc2cc(F)cc(F)c2)nc2c(Cl)c(Cl)ccc12	6.60	> 25	98	6.08	30	–
O=c1[nH]c(Nc2ccc(F)cc2)nc2cc(Cl)ccc12	< 4.60	> 25	1	–	–	–
O=c1[nH]c(Nc2ccc(Cl)cc2Cl)nc2cc(Cl)ccc12	< 4.60	> 25	1	–	–	–
O=c1[nH]c(Nc2cc(F)cc(F)c2)nc2cc(Cl)ccc12	6.62	≥ 18	74	6.41	65	–
O=c1[nH]c(Nc2cc(F)cc(F)c2)nc2cc([N+](=O)[O-])ccc12	6.39	> 25	61	5.07	2.9	–

Reference: ChEMBL document CHEMBL4732249, “Design, synthesis and biological evaluation of 2-aminoquinazolin-4(3H)-one derivatives as potential SARS-CoV-2 and MERS-CoV treatments” (Bioorg Med Chem Lett, 2021)
